We go through eight compounds from ChEMBL document CHEMBL4270616, “Asymmetrical meta-methoxylated diarylpentanoids: Rational design, synthesis and anti-cancer evaluation in-vitro” (Eur J Med Chem, 2018).

A short description of experiment [1]: Cytotoxicity against human EJ28 cells assessed as inhibition of cell proliferation at 20 uM after 72 hrs by MTT assay relative to control. The settings on record: EJ-28, 72 h. The format is functional. Put shortly:
(§1)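 Single-concentration screen at 20 μM with 72 h exposure in DMEM with 10% FBS, final DMSO 0.1%. Read-out was MTT (5 mg/mL, 4 h, 37°C), DMSO solubilisation and absorbance at 570 nm, expressed as percent inhibition. Lines reaching a threshold percentage went on to IC50 determination.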

Experiment [2] can be described thus: Cytotoxicity against human EJ28 cells after 72 hrs by MTT assay. The format is functional, cell-based. Conditions: EJ-28, 72 h. Put shortly:
(§2)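 Tumour lines kept in DMEM with 10% FBS and 1% penicillin/streptomycin at 37°C, 5% CO2. Seeded at 1500-5000 cells/well by doubling time and size, 24 h, then compound in DMSO-containing medium (final DMSO 0.1%) for 72 h. MTT (5 mg/mL) 4 h at 37°C, DMSO solubilisation, absorbance at 570 nm.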

Experiment [3] relates to HT-1080. In words: Cytotoxicity against human HT1080 cells assessed as inhibition of cell proliferation at 20 uM after 72 hrs by MTT assay relative to control. Format: functional. The settings on record: HT-1080, 72 h. In outline:
as §1
A general note: Tetrazolium dyes change colour on reduction, which living cells bring about.

The subject of experiment [4] is MCF7. The experiment can be described thus: Cytotoxicity against human MCF7 cells after 72 hrs by MTT assay. The settings on record: MCF7, 72 h. The format is functional, cell-based. Put shortly:
as §2

Experiment [5] concerns SW-620. The experiment can be described thus: Cytotoxicity against human SW620 cells assessed as inhibition of cell proliferation at 20 uM after 72 hrs by MTT assay relative to control. Conditions: SW-620, 72 h. The format is functional. In outline: as §1
The test system of experiment [6] is A549. The experiment can be described thus: Cytotoxicity against human A549 cells assessed as inhibition of cell proliferation at 20 uM after 72 hrs by MTT assay relative to control. Format: functional. The settings on record: A549, 72 h. Put shortly: as §1
Experiment [7] has as its system A549. The experiment can be described thus: Cytotoxicity against human A549 cells after 72 hrs by MTT assay. The settings on record: A549, 72 h. The format is functional, cell-based. In outline:
as §2

The test system of experiment [8] is HT-1080. In words: Cytotoxicity against human HT1080 cells after 72 hrs by MTT assay. Format: functional, cell-based. Conditions: HT-1080, 72 h. In outline: as §2
Experiment [9] concerns SW-620. The experiment can be described thus: Cytotoxicity against human SW620 cells after 72 hrs by MTT assay. The format is functional, cell-based. Conditions: SW-620, 72 h. Put shortly: as §2
The subject of experiment [10] is MCF7. The experiment can be described thus: Cytotoxicity against human MCF7 cells assessed as inhibition of cell proliferation at 20 uM after 72 hrs by MTT assay relative to control. The settings on record: MCF7, 72 h. The format is functional. Put shortly:
as §1

A further experiment concerns NHDF. In words: Cytotoxicity against NHDF after 72 hrs by MTT assay. The format is cell-based. The settings on record: Homo sapiens. Put shortly: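 NHDF grown in DMEM with 5% FBS at 37°C, 5% CO2. Seeded at 1500-5000 cells/well, 24 h, then compound added in DMSO-containing medium (final DMSO 0.1%) for 72 h. MTT (5 mg/mL in medium) added for 4 h at 37°C, formazan dissolved in DMSO, absorbance read at 570 nm.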

Usually inhibition stands for the change of the read-out against control, counted positive when it falls. For orientation: IC50 means the concentration needed to halve the response being measured. Lower therefore signals higher potency. Regarding `COc1cccc(/C=C2\CCC/C(=C\c3cccc(OC)c3OC)C2=O)c1`, the inhibition at 20 µM (in experiment [1]; with HT-1080 [3]; with SW-620 [5]; in the experiment with A549 [6]; in the experiment with MCF7 [10]) was > 50% in each case. Besides, the IC50 in experiment [2] was 10 µM; in the experiment with MCF7 [4], 5.9 µM; in the experiment with A549 [7], 16.4 µM; in the experiment with HT-1080 [8], 9.9 µM; in the experiment with SW-620 [9] it was 7 µM; in the experiment with NHDF, 16.4 µM.
On to `COc1cccc(/C=C2\CCC/C(=C\c3cccc(O)c3)C2=O)c1OC`, for which the inhibition at 20 µM (in experiment [1]; in the experiment on HT-1080 [3]; in the experiment with SW-620 [5]; in the experiment on A549 [6]; in the experiment on MCF7 [10]) was > 50% each time. Besides, the IC50 in experiment [2] is 8.5 µM; in the experiment with MCF7 [4], 8.8 µM; in the experiment with A549 [7], > 20 µM; with HT-1080 [8] it was 8.5 µM; with SW-620 [9], 6.4 µM; with NHDF it was 19.3 µM.
In the case of `COc1cc(/C=C/C(=O)CC(=O)/C=C/c2ccc(O)c(OC)c2)ccc1O` [CURCUMIN], the IC50 in experiment [2] turned out to be 10.5 µM; in the experiment on MCF7 [4], 9.8 µM; in the experiment on A549 [7], 17.9 µM; in the experiment on HT-1080 [8], 13.1 µM; with SW-620 [9] it was 14 µM; with NHDF it was 24.1 µM.
Consider `COc1ccc(/C=C2\CCC/C(=C\c3ccc(O)cc3)C2=O)cc1OC`, for which the inhibition at 20 µM (in experiment [1]; with HT-1080 [3]; with SW-620 [5]; with A549 [6]; in the experiment with MCF7 [10]) was > 50% in each case. Further, the IC50 was 16.6 µM in experiment [2]; 17 µM with MCF7 [4]; > 20 µM in the experiment on A549 [7]; 16.8 µM in the experiment with HT-1080 [8]; 7.7 µM with SW-620 [9]; 26.1 µM with NHDF.
Turning to `COc1cccc(/C=C2\CCC/C(=C\c3ccc(O)c(Cl)c3)C2=O)c1OC`, the inhibition at 20 µM (in [1]; in the experiment on HT-1080 [3]; in the experiment on SW-620 [5]; in the experiment on A549 [6]; in the experiment on MCF7 [10]) was > 50% in each case. Moreover, the IC50 in experiment [2] is 18.3 µM; in the experiment with MCF7 [4] it was 16.4 µM; in the experiment on A549 [7] it was > 20 µM; in the experiment on HT-1080 [8] it was 14.3 µM; in the experiment on SW-620 [9] it was 16.8 µM; in the experiment with NHDF it was 39.5 µM.
Take `COc1ccc(/C=C2\CCC/C(=C\c3ccccc3Cl)C2=O)cc1OC`: the inhibition at 20 µM (in [1]; with HT-1080 [3]; with SW-620 [5]; in the experiment on A549 [6]; in the experiment with MCF7 [10]) was > 50% each time. Further, the IC50 in [2] is 6.9 µM; in the experiment on MCF7 [4], 10.4 µM; in the experiment on A549 [7], > 20 µM; in the experiment with HT-1080 [8] it was 6.8 µM; in the experiment with SW-620 [9], 7.1 µM; in the experiment with NHDF it was 21.6 µM.
On to `COc1ccc(/C=C2\CCC/C(=C\c3cccc(OC)c3OC)C2=O)cc1OC`, for which the inhibition at 20 µM (in [1]; in the experiment with HT-1080 [3]; in the experiment with SW-620 [5]; in the experiment on A549 [6]; in the experiment on MCF7 [10]) was > 50% throughout. The IC50 in experiment [2] was determined as 6.6 µM; with MCF7 [4], 6.5 µM; in the experiment with A549 [7], 14.4 µM; in the experiment on HT-1080 [8], 6.4 µM; in the experiment on SW-620 [9] it was 6.4 µM; with NHDF it was 14.9 µM.
Take `COc1ccc(/C=C2\CCC/C(=C\c3ccc(Cl)cc3)C2=O)cc1OC`: the inhibition at 20 µM (in experiment [1]; in the experiment with HT-1080 [3]; in the experiment on SW-620 [5]; in the experiment with A549 [6]; in the experiment with MCF7 [10]) was > 50% each time. Moreover, the half-maximal inhibitory concentration (IC50) in [2] was found to be 5.7 µM; in the experiment with MCF7 [4], 6.3 µM; in the experiment on A549 [7] it was 10.1 µM; in the experiment with HT-1080 [8] it was 4.8 µM; in the experiment on SW-620 [9], 5.9 µM; with NHDF, 11.2 µM.
